The values that follow come from ChEMBL document CHEMBL1149137, “Synthesis, screening, and molecular modeling of new potent and selective antagonists at the alpha 1d adrenergic receptor” (J Med Chem, 2004).

For test [1], the target named is T1, Alpha-1D adrenergic receptor (Rattus norvegicus) (UniProt P23944).
T1 sequence (whole entry): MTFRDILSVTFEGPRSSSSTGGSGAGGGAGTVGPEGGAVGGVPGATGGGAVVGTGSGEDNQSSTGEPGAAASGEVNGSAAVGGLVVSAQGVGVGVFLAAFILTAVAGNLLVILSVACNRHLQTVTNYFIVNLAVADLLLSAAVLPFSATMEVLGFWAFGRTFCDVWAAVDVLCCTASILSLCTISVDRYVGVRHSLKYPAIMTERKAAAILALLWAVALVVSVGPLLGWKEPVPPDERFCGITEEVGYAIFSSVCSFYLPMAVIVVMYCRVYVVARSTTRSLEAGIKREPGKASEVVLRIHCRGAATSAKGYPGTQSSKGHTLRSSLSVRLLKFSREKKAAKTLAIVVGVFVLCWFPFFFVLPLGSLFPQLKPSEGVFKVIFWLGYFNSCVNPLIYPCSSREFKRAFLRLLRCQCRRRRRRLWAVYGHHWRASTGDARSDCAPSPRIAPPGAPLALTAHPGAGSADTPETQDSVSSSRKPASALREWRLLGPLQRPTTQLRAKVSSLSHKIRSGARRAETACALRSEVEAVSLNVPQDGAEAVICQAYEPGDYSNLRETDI
Put plainly: Fraction involved in salt bridge interactions with Asp3:11 part of the alpha-1D adrenergic receptor. The method, boiled down: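 Comparative models were built on a rhodopsin template and refined by energy minimization and MD. Docking used MCSS, and the value is the fraction of substituted phenylpiperazines forming a salt bridge with receptor Asp3:11.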

The target in test [2] is T1, Alpha-1D adrenergic receptor (Rattus norvegicus). The following applies: Aorta.
Test [3] addresses Alpha-1D adrenergic receptor (Homo sapiens) (UniProt P25100). Put plainly: Binding affinity to the adrenergic receptor alpha-1D of cloned human receptor.
The target in test [4] is T2, Alpha-1A adrenergic receptor (Rattus norvegicus) (UniProt P43140).
T2 sequence (whole entry): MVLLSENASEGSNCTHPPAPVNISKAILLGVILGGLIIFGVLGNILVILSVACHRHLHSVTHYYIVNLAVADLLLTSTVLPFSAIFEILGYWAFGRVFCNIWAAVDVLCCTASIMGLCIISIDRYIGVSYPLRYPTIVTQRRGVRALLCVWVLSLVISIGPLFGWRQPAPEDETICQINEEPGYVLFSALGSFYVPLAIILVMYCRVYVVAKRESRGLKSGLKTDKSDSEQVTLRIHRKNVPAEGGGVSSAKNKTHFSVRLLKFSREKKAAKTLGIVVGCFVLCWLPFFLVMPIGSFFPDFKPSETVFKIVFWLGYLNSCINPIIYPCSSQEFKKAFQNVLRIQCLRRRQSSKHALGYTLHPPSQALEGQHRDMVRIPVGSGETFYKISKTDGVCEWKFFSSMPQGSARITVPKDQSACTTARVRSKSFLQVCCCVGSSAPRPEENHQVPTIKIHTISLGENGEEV
The following applies: Vas deferens.

For test [5], the target named is T3, 5-hydroxytryptamine receptor 1A (Homo sapiens, UniProt P08908).
T3 sequence (P08908 whole entry): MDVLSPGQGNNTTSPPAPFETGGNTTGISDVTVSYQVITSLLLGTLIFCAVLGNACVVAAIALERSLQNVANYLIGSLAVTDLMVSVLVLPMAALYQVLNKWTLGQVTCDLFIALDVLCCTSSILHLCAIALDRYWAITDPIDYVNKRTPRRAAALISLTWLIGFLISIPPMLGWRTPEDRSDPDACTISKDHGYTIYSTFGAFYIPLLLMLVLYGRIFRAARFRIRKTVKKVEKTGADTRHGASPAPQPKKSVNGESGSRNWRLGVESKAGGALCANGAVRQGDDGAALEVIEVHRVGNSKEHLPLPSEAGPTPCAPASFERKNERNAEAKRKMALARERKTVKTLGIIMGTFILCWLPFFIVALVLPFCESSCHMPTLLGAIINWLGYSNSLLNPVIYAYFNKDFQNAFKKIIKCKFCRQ
Nature of the test: Binding affinity to human 5-hydroxytryptamine 1A receptor was measured using [3H]-8-hydroxy-2-(di-n-propylamine) tetraline [3H]8-OH-DPAT) as radioligand.

For test [6], the target named is Alpha-1A adrenergic receptor (Homo sapiens) (UniProt P35348). Put plainly: In vitro binding affinity towards alpha-1A adrenergic receptor through displacement of [3H]prazosin in cloned human receptor. For orientation: In a radioligand displacement assay an active substance lowers the binding of a labelled ligand.

In the case of `O=C1CC2(CCCC2)CC(=O)N1CCN1CCN(c2cc(Cl)ccc2Cl)CC1`, in test [1], the Activity is 0.4. Moreover, the pKB – broadly, −log10 of the KB, conventionally taken in molar units – in test [2] is 8.99. Besides, the Ki (in general, the dissociation constant of the complex between target and ligand, obtained from inhibition or displacement) in test [3] was found to be 0.13 nM.
Regarding `O=C1CC2(CCCC2)CCN1CCN1CCN(c2cc(Cl)ccc2Cl)CC1`, the negative logarithm of the KB (pKB) is 8.89 in test [2] and 7 in test [4]. Besides, in test [3], the inhibition constant Ki stood at 0.11 nM.
As to `N#Cc1ccccc1N1CCN(CCN2C(=O)CC3(CCCC3)CC2=O)CC1`, the Ki stood at 5.37 nM in test [5], 0.93 nM in test [3] and 214 nM in test [6].
Turning to `O=C1CC2(CCCC2)CC(=O)N1CCN1CCN(c2ccccc2Br)CC1`, the Ki was 1.29 nM in test [5], 1.6 nM in test [3] and 376 nM in test [6].
For `O=C1CC2(CCCC2)CC(=O)N1CCN1CCC(c2ccccc2Cl)CC1`, the inhibition constant Ki in test [5] came out at 5.25 nM; in test [3], 1.11 nM; in test [6], 2.01 nM.
In the case of `O=C1CC2(CCCC2)CC(=O)N1CCN1CCC(c2ccccc2)CC1`, the inhibitory constant (Ki) is 25.9 nM in test [5], 3.66 nM in test [3] and > 1000 nM in test [6].
For `O=C1CC2(CCCC2)CCN1CCN1CCN(c2ccccc2Cl)CC1`, the Ki in test [5] is 1.06 nM; in test [3], 0.54 nM; in test [6], 87.5 nM.
With `Cc1ccccc1N1CCN(CCN2C(=O)CC3(CCCC3)CC2=O)CC1`, the Ki in test [5] was 25.4 nM; in test [3] it was 2.16 nM; in test [6], 584 nM.
For the molecule `COc1ccccc1N1CCN(CCN2C=CC3(CCCC3)CC2=O)CC1`, the inhibitory constant (Ki) in test [5] came out at 3.84 nM; in test [3] it was 3.15 nM; in test [6], 29.2 nM.
Taken in the same sequence, the figures for `O=C1CC2(CCCC2)CC(=O)N1CCCCN1CCN(c2cc(Cl)ccc2Cl)CC1` were 26.1 nM, 0.67 nM and 1.81 nM.
In the case of `O=C1CC2(CCCC2)CC(=O)N1CCN1CCN(c2ccccc2Cl)CC1`, the Ki was 4.24 nM in test [5], 0.83 nM in test [3] and 552 nM in test [6].
Consider `COc1ccccc1N1CCN(CCN2C(=O)CC3(CCNCC3)CC2=O)CC1`, for which the Ki is > 1000 nM in test [5], 71.7 nM in test [3] and 631 nM in test [6].
As for `COc1ccccc1N1CCN(CCN2C(=O)CC3(CCCC3)CC2=O)CC1` [BMY-7378], the Ki in test [5] came to 0.8 nM. In addition, the Activity in test [1] is 0.3.
Take `O=C1CC2(CCCC2)CC(=O)N1CCN1CCN(c2cccc(Cl)c2)CC1`: the Ki is 1.09 nM in test [5], 2.02 nM in test [3] and > 1000 nM in test [6].
Consider `COc1ccccc1OCCN(C)CCN1C(=O)CC2(CCCC2)CC1=O`, for which the values for the Ki in test [5], in test [3] and in test [6] were 259 nM, 18.2 nM and > 1000 nM, respectively.
